This series is described as follows: Toxicity liver stage against HepG2, at 10uM. The conditions noted are these: human, HepG2-A16-CD81EGFP cells; read-out: INHIBITION
Type of series: cell-based. The arrangement: test concentration 10 uM, cell line HepG2-A16-CD81EGFP. The procedure, abridged:
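Uninfected HepG2-A16-CD81EGFP cells, 3 × 10^3 per well, 1536-well, plated on prespotted compound at 10 μM final, parasite-free screening media added to match infected plates; puromycin 10 μM positive, DMSO 0.5% negative; run in parallel with 48 h PbLuc assay at 37 °C, 5% CO2; viability by CellTiter-Glo luminescence, normalized to controls.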
Turning to `COc1ccc(C(=O)O)c(OCC(=O)NC(C)c2ccc(F)cc2)c1` (configuration not stated), the cytotoxicity at 10 µM was 1.65%.

As for `NC(=O)c1ccc(C2CCCN2C(=O)Cn2nc3ccccc3n2)s1` (configuration not stated), the cytotoxicity at 10 µM is 9.15%.

As for `Cc1ccc2nc(NCCCN3CCCCCC3=O)n(C)c(=O)c2c1`, the cytotoxicity at 10 µM was 7.04%.

Consider `CC(C)Cc1cc(C(=O)N2CC(OCc3ccccc3F)C2)n(C)n1`, for which the cytotoxicity at 10 µM came to 8.92%.

As to `Cc1n[nH]cc1CNC(C)c1cccc(N2CCCC2=O)c1` (configuration not stated), the cytotoxicity at 10 µM amounted to 6.05%.

For `Cc1cc(C)n(CC(=O)N2CCC(c3ccn4nccc4n3)CC2)n1`, the cytotoxicity at 10 µM is -0.0825%.

On to `Cn1nccc1C1CCN(Cc2csc(-c3ncccn3)n2)CC1`, for which the cytotoxicity at 10 µM is -1.91%.

`Cc1nn(Cc2ccc(F)cc2)c2[nH]nc(N)c12`: the cytotoxicity at 10 µM was 1.11%.

`NS(=O)(=O)c1ccc(NC(=O)CSc2ccc3c(c2)CCC3)cc1`: the cytotoxicity at 10 µM is -9.06%.

`O=C1NCC2=Nc3ccccc3NC(c3ccc(O)cc3)C12` (configuration not stated): the cytotoxicity at 10 µM amounted to 3.63%.

For `Cn1cc(C2=CCN(CCC(=O)NCc3ccc(Cl)cc3)CC2)cn1`, the cytotoxicity at 10 µM was -1.77%.

Take `O=C(Cn1cc(C(=O)O)ccc1=O)NCc1ccc(F)cc1Cl`: the cytotoxicity at 10 µM was -0.581%.

`Cc1cccc2c1OCCC2NCc1c(C(C)C)nn(C)c1N(C)C` (configuration not stated): the cytotoxicity at 10 µM turned out to be 0.423%.

For `Cc1noc(CCNC(=O)c2ccc(N(C)C)c(F)c2)n1`, the cytotoxicity at 10 µM was 6.05%.

In the case of `CC(C)N1CCC(Cc2cncc(-c3ccccc3C(=O)O)n2)CC1`, the cytotoxicity at 10 µM stood at 0.822%.

In the case of `CC(Cn1cccn1)NC(=O)N1CCN(Cc2ccncc2)CC1` (configuration not stated), the cytotoxicity at 10 µM was -20.8%.

For `CC(C)c1cccc(CSc2nnc(CN3CCCC3=O)o2)n1`, the cytotoxicity at 10 µM amounted to 3.59%.

With `CCC1=N[C@@]2(CC[C@@H]3CN(CC4CC4)C[C@@H]32)C(=O)N1C`, the cytotoxicity at 10 µM amounted to 0.153%.

As for `COc1cc(Cl)ccc1CNC(=O)N1CCC(n2cncn2)CC1`, the cytotoxicity at 10 µM was -0.861%.

Turning to `CC(c1ccncc1)N(C)S(C)(=O)=O` (configuration not stated), the cytotoxicity at 10 µM came out at 1.18%.

`O=C(CNC1(CCO)CCOCC1)Nc1ccc(F)cc1F`: the cytotoxicity at 10 µM is -41.6%.

Take `CC(C)(NCC(=O)NCC1CC1)c1ccc2c(c1)OCCO2`: the cytotoxicity at 10 µM is -9.8%.

Regarding `CCn1ccnc1CN1CCN(c2ccc3nnc(C)n3n2)CC1`, the cytotoxicity at 10 µM is 3.35%.

Take `Cc1cnn(CC2CN(Cc3csc(C4CCCC4)n3)CCO2)c1` (configuration not stated): the cytotoxicity at 10 µM was -5.47%.

With `CCNC(=O)CN1CCc2c(Br)ccc(F)c2C1`, the cytotoxicity at 10 µM was found to be 4.34%.

Take `Cc1cc(C(=O)N2C[C@@H]3COC[C@]3(CN(C)C)C2)c(C)o1`: the cytotoxicity at 10 µM is -131%.

With `NCC1CN(Cc2cn(CCC(N)=O)c3ccccc23)CCO1` (configuration not stated), the cytotoxicity at 10 µM amounted to 4.01%.

As for `COc1ccccc1OCCc1nnc(NC(=O)C2CC23CCC3)s1` (configuration not stated), the cytotoxicity at 10 µM is 1.26%.

With `Cc1noc(C2CCCN(C(=O)c3ccc(Cl)cc3F)C2)n1` (configuration not stated), the cytotoxicity at 10 µM is -25.3%.

`COCCNC(=O)CCC1CCN(Cc2cccc(SC)c2)CC1`: the cytotoxicity at 10 µM stood at 14.6%.

`CC(Nc1nc2c(cnn2C)c(=O)[nH]1)c1ccc2c(c1)CCCC2` (configuration not stated): the cytotoxicity at 10 µM was 9.62%.

For the compound `c1cc(CCn2ccc(NC3CCSCC3)n2)ccn1`, the cytotoxicity at 10 µM worked out at 5.55%.

As for `C1CCC(NC2CCCN(Cc3noc(C4CC4)n3)C2)C1` (configuration not stated), the cytotoxicity at 10 µM is -5.05%.

Turning to `O=C(O)C1CN(c2cccc(F)c2)CCO1` (configuration not stated), the cytotoxicity at 10 µM was -25.2%.

With `COCCN(C)CCN1CC2(CCN(C3CCOCC3)CC2)OC1=O`, the cytotoxicity at 10 µM was 4.5%.

Regarding `Cc1cc(O)nc(C2CCCNC2)n1` (configuration not stated), the cytotoxicity at 10 µM was -9.14%.

On to `CN(Cc1cccs1)C(=O)CN1C(=O)c2cc(Cl)c(Cl)cc2C1=O`, for which the cytotoxicity at 10 µM was -6.13%.

Consider `CC(C)(Oc1ccc(F)cc1)C(=O)NCc1ccco1`, for which the cytotoxicity at 10 µM was -9.19%.

With `O=C(CC1CC1)N1CCn2cc(Cn3cncn3)nc2C1`, the cytotoxicity at 10 µM is -8.87%.

Consider `CN1[C@@H](c2ccccc2)[C@@H](C(=O)NCc2ccncc2)C[C@@]1(C)C(=O)O`, for which the cytotoxicity at 10 µM is -40.6%.

Regarding `CC(CCSc1ccccc1)N1CCN(C(=O)c2ccccc2O)CC1` (configuration not stated), the cytotoxicity at 10 µM worked out at 8.97%.

Consider `Cc1nnc(CN(C)CC(=O)NCCc2ccc(F)cc2)n1C`, for which the cytotoxicity at 10 µM worked out at 2.25%.

With `CCNc1ncc(C(=O)NC(c2ccccc2)c2ccco2)cn1` (configuration not stated), the cytotoxicity at 10 µM was determined as 5.94%.

Turning to `Cc1cc(C)n(-c2ccccc2NC(=O)NCCS(=O)(=O)CC(C)C)n1`, the cytotoxicity at 10 µM is -3.92%.

In the case of `O=C(c1ccon1)N1CCc2ncnc(NCc3ccccn3)c2CC1`, the cytotoxicity at 10 µM stood at 0.436%.

Turning to `CC(C)c1nccc(C2CC(=O)Nc3n[nH]c(C4CCC4)c32)n1` (configuration not stated), the cytotoxicity at 10 µM was -14.6%.

Turning to `Cc1cc(C)n(C2CN(CC(=O)NC3CCS(=O)(=O)C3)C2)n1` (configuration not stated), the cytotoxicity at 10 µM is -9.41%.

For `N#CCCN(Cc1cccnc1)C(=O)Cc1ccc(-n2cnnn2)cc1`, the cytotoxicity at 10 µM is 2.32%.

Take `CC(C)(C)C(=O)NCC(=O)NCC1CCCS1` (configuration not stated): the cytotoxicity at 10 µM came to 3.46%.

As for `CC(C)Oc1cccc(-c2nc3c([nH]2)CCCNC3=O)c1`, the cytotoxicity at 10 µM turned out to be 27.3%.

Take `CCC(=O)N1CCC(O)(c2ncc(OC)nc2OC)CC1`: the cytotoxicity at 10 µM came out at 3.03%.

As for `CCn1cc2c(n1)CN(Cc1ccc(F)cc1)CC2COCC1CC1` (configuration not stated), the cytotoxicity at 10 µM was -69%.

In the case of `CC(OCC1CC1)C(=O)N1CCCN(Cc2nccn2C)CC1` (configuration not stated), the cytotoxicity at 10 µM stood at 2.48%.

For `CN(C)c1nc2c(c(N3CCC4(CCCNC4=O)C3)n1)CCCC2` (configuration not stated), the cytotoxicity at 10 µM was -5.81%.

As to `Cn1ncc(NC(=O)c2noc3c2CCCC3)c1C(N)=O`, the cytotoxicity at 10 µM was determined as 5.8%.

Consider `O=C(COCC1CC1)Nc1cc(-c2ccc(Br)s2)n[nH]1`, for which the cytotoxicity at 10 µM was -155%.

For the compound `O=C(NCC1Cn2nnc(-c3ccoc3)c2CO1)c1ccc[nH]1` (configuration not stated), the cytotoxicity at 10 µM was determined as 2.61%.

Consider `c1ccc(-c2nnn3c2COC(CNCc2ccccn2)C3)cc1` (configuration not stated), for which the cytotoxicity at 10 µM was found to be 0.595%.

Regarding `CSc1ccccc1CN1CCn2nc(CNC(C)=O)cc2C1`, the cytotoxicity at 10 µM is -17%.

Take `COc1cccc(COCC(=O)N2CCCC(n3ccnc3)C2)c1` (configuration not stated): the cytotoxicity at 10 µM was -8.38%.

With `CCCc1nnsc1C(=O)NCC(O)c1ccc(SC)cc1` (configuration not stated), the cytotoxicity at 10 µM was found to be 1.71%.

Regarding `CN1CCCc2cc(CNC(=O)c3cccnc3O)ccc21`, the cytotoxicity at 10 µM was -1.68%.

On to `Cc1cc(C)n(CC2CN(CC(=O)NC(C3CC3)C3CC3)CCO2)n1` (configuration not stated), for which the cytotoxicity at 10 µM was -0.544%.

With `CN(Cc1nnc2ccccn12)C(=O)CCNC(=O)C(C)(C)C`, the cytotoxicity at 10 µM stood at 12.5%.

For `O=C(CCc1nc2ccccc2[nH]1)NC1CCOC2(CCOCC2)C1` (configuration not stated), the cytotoxicity at 10 µM stood at 9.64%.

`CN(CC(C)(C)O)C1CCCN(Cc2noc(C3CC3)n2)C1` (configuration not stated): the cytotoxicity at 10 µM was 0.85%.

In the case of `O=C(c1cc(F)ccc1O)N1CCN(C(=O)C2CCC2)CC1`, the cytotoxicity at 10 µM came out at 1.22%.

On to `CS(=O)(=O)N1CC(c2n[nH]c3ncccc23)C1`, for which the cytotoxicity at 10 µM was -23.4%.

For `COc1cc(F)ccc1C(C(=O)O)N1CCN(C2CCCCC2)CC1` (configuration not stated), the cytotoxicity at 10 µM was -8.93%.

Regarding `Cc1ccsc1CN(C)C(=O)c1cc2c([nH]c1=O)CCCC2=O`, the cytotoxicity at 10 µM was -5.36%.

With `Cc1cc(NCCN)nc2ccccc12`, the cytotoxicity at 10 µM came out at 2.09%.

For the compound `Cc1oncc1C(=O)N1CC[C@H]2[C@@H]1CCC(=O)N2CC1CCOCC1`, the cytotoxicity at 10 µM was 4.33%.

With `CCOCCC1(CNC(=O)c2ccncc2)CCC1`, the cytotoxicity at 10 µM came out at 4.11%.

`COc1ccc(NCc2ccccc2N2CCN(C(C)=O)CC2)cn1`: the cytotoxicity at 10 µM is 1.85%.

Regarding `Cc1nc(NC(=O)C(C)N2CCN(c3ccccc3F)CC2)sc1C` (configuration not stated), the cytotoxicity at 10 µM is -0.879%.

For the compound `COc1nn(C)c2c1CCCN(S(=O)(=O)c1ccccc1F)C2`, the cytotoxicity at 10 µM was -109%.

As for `CC1CC(=O)c2cnc3nc(N4CCOCC4)[nH]c(=O)c3c2C1` (configuration not stated), the cytotoxicity at 10 µM is 5.31%.

Consider `Cc1cc(C(=O)N2CCc3ncc(CN4CCOCC4)n3CC2)no1`, for which the cytotoxicity at 10 µM came out at 3.76%.

Take `CCc1ccsc1C(=O)NC(C#N)CC` (configuration not stated): the cytotoxicity at 10 µM was 3.15%.

`Cn1cc(NC(=O)c2cccc3cccnc23)ccc1=O`: the cytotoxicity at 10 µM was -4.83%.

Consider `Cc1nccc(N(C)Cc2ncc(-c3ccccc3C(=O)O)s2)n1`, for which the cytotoxicity at 10 µM worked out at 1.31%.

As to `Cc1cc(C(=O)NC2CCN(C(=O)Nc3cccnc3)CC2)c(C)o1`, the cytotoxicity at 10 µM was 6.62%.

For `Cc1nc(CN2CCOC(CNc3cccnn3)C2)cs1` (configuration not stated), the cytotoxicity at 10 µM is -12%.

Regarding `Cc1ccccc1N1CC2(CCN(S(=O)(=O)c3ccccc3)C2)CC1=O` (configuration not stated), the cytotoxicity at 10 µM was determined as 6.24%.

Regarding `CN(Cc1ccco1)[C@@H]1CN(Cc2cccs2)C[C@@H]2CCCO[C@@H]21`, the cytotoxicity at 10 µM came out at 3.65%.

In the case of `COc1cc(C2(C(=O)NC3CCC4(CC3)OCCO4)CC2)ccc1C`, the cytotoxicity at 10 µM is -13.2%.

Turning to `CSC1=Nc2c(cnn2-c2ccc(Cl)cc2)C2=NCCCN12`, the cytotoxicity at 10 µM was determined as 7.41%.

`O=C(c1ccc(F)cc1)N(CCCO)S(=O)(=O)c1cccs1`: the cytotoxicity at 10 µM is -6.24%.

On to `COCCN1C=NC2(CCC(C(=O)Nc3ccc(C)cc3)CC2)C1=O` (configuration not stated), for which the cytotoxicity at 10 µM turned out to be 15.1%.

As for `CC(C)NC(=O)c1cc(Br)cc(S(=O)(=O)N2CCOCC2)c1F`, the cytotoxicity at 10 µM worked out at 6.17%.

In the case of `Cc1ccccc1-n1cc(-c2ccnc(N3CCCC(CN)C3)n2)cn1` (configuration not stated), the cytotoxicity at 10 µM was 1.34%.

With `Cc1ccc(CNC2CCN(CCc3ccncc3)CC2)cc1C`, the cytotoxicity at 10 µM was -8.92%.

`CCN1C[C@H]2CCN(Cc3ccncc3)C(=O)[C@@H]2C1`: the cytotoxicity at 10 µM came out at 5.53%.

Consider `O=C(CCc1nccs1)N1CCN(c2ccc(Br)cn2)CC1`, for which the cytotoxicity at 10 µM was -2.65%.

On to `O=C(c1ccnc(N2CCOC(c3ccc(Cl)cc3)C2)c1)N1CCCC1` (configuration not stated), for which the cytotoxicity at 10 µM is -1.8%.

`COc1cc(N2CCC3(CC2)CN(S(C)(=O)=O)c2ccccc23)ncn1`: the cytotoxicity at 10 µM amounted to 12.8%.

With `Cc1cc(C)c2nc(CN3CCOCC(O)C3)cc(O)c2c1` (configuration not stated), the cytotoxicity at 10 µM was -3.89%.

(Values after ChEMBL document CHEMBL4513216, “Probing the Open Global Health Chemical Diversity Library for Multistage-Active Starting Points for Next-Generation Antimalarials” (ACS Infect Dis, 2020).)
